# Screening data deposited in PubChem BioAssay by SRMLSC.
# This is a sample that favours compounds with a hit; in the whole collection about 6.6% have one here.
# E coli WT exp: E. coli BW25113 growth inhibition, expanded screen. OD600 absorbance. growth inhibition, % at 100 µM. 98,000 compounds, 0.15% hits;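 active means growth inhibition above about 50% at one test dose, limit read from the data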;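 further: growth measured after 20 h incubation at 37 °C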
# PostGolgi ctrl: inhibits growth of the yeast control strain; efflux-deficient yeast background strain, growth absorbance A615, 16 h; inhibition, % at 10 µM; 98,000 compounds, 5% hits
# HER2 expr 66K: Her2 kinase expression inhibition; HER2 level % of control, % at 10 µM; 65,000 compounds, 0.69% hits; P04626; AID 645; SKBR-3 HER2 protein level, AlphaScreen, 18-24 h; active compounds read low;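 active means HER2 level under 5% of the carrier-only control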;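 further: 100% = DMSO carrier and 0% = 500 nM PU-H71 HSP90 inhibitor; lower value means stronger loss of Her2 protein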
# Ecoli tolC: E. coli tolC mutant growth inhibition; 65,000 compounds, 2.2% hits; growth inhibition, % at 10 µM (by protocol); E. coli BW25113 tolC mutant growth, OD615; AID 573;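 active means growth inhibition at or above a cutoff equal to the mean over every tested compound plus 3 SD, cut at about 60% in these data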;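 further: growth measured after 20 h incubation at 37 °C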
#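 test system = E. coli BW25113 ΔtolC::kan bacteria | medium = LB with kanamycin 50 µg/mL | signal = OD at 615 nm | schedule = 37 °C, 20 h exposure | evaluation = % inhibition of E. coli growth | compound dosing = one dose of 10 µM final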
# PostGolgi yeast: growth inhibition of a yeast mutant, post-Golgi transport screen; post-Golgi transport phenotypic cell assay; AID 739; 98,000 compounds, 0.9% hits; inhibition, % at 10 µM;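 further: yeast cells grown in 1536-well plates; yeast grown about 18 h at 30C before absorbance read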
# Starred values were filed as active, the others as inactive; · = no result shown. Unless noted, no stated cut-off is given here; in the data, active means inhibition above about 30%; inactive means the rest.
SMILES,E coli WT exp,PostGolgi ctrl,HER2 expr 66K,Ecoli tolC,PostGolgi yeast
COC(=O)CCC(=O)N1CCc2cc(S(=O)(=O)N3CCN(c4ccccc4Cl)CC3)ccc21,2.0,8.0,90.6,8.5,-3.3
COc1ccc(Oc2nccc(-c3ccccc3)c2C#N)cc1,5.0,9.6,·,·,-6.6
O=C(c1ccco1)N1CCN(c2nc(C3CC3)nc3sc4c(c23)CCCC4)CC1,-11.0,15.4,76.6,77.3*,12.1
COc1ccc(CC(=O)Nc2cccc(C(=O)O)c2C)cc1,-5.0,33.8*,91.4,-22.6,14.3
O=C(Nc1ccccc1)N1CCCC2CCCCC21 (configuration not stated),9.0,1.2,52.2,18.2,30.0*
CCNc1ccc2c(Cl)cc(=O)oc2c1,7.0,2.2,78.0,-5.7,-2.0
Cc1ccc(-c2nn3c(-c4ccco4)nnc3c3ccccc23)cc1S(=O)(=O)N1CCOCC1,·,·,103.1,4.2,·
Cc1ccc(C2CC(c3cccc(Br)c3)Nc3nnnn32)cc1 (configuration not stated),-9.0,11.7,89.8,66.6*,4.5
O=c1c2ccccc2ncn1CCCSc1ccccc1,-3.0,10.8,·,·,-1.1
O=c1cc(CN2CCN(c3ccccc3F)CC2)c2cc3c(cc2o1)CCCC3,4.0,8.2,·,·,-1.3
c1ccc(CCc2nn3c(C4COc5ccccc5O4)nnc3s2)cc1 (configuration not stated),1.0,30.7*,76.0,26.7,5.4
Cc1cccc(C)c1NC(=O)c1c(C)nn(-c2ccccc2)c1Cl,0.0,6.5,·,·,9.7
Cc1ccc(C)c(Cn2nnc3c(=O)[nH]c(C4CCN(C(=O)c5cccs5)CC4)nc32)c1,2.0,5.6,95.8,64.1*,-4.0
N#C/C(=C\c1ccco1)Sc1nc2ccccc2s1,-14.0,16.6,39.0,96.5*,-3.7
CC(C)N(Cc1nc(-c2ccccc2)no1)C(=O)CCCN1C(=O)c2ccccc2C1=O,-17.0,2.8,101.2,32.6,-7.1
O=C(c1ccc(Cl)s1)N1CCc2ccccc21,6.0,6.5,66.6,2.4,0.5
COCc1cc(C)nc(Nc2ccc(C)c(C)c2)c1C#N,-4.0,1.4,-3.1*,-15.1,1.8
CCN(CC(=O)Nc1c(C(=O)OC)[nH]c2ccc(Cl)cc12)c1ccc2c(c1)OCO2,-14.0,56.6*,81.7,20.1,19.3
CC(C)(C)C(=O)C(CO)(Oc1ccc(Cl)cc1)n1cncn1 (configuration not stated),8.0,95.0*,100.2,0.3,99.2*
c1ccc(C(Cc2nc(-c3ccncc3)no2)c2ccccc2)cc1,8.0,34.8*,44.1,40.8,-4.8
O=C(c1cnn2c1NC(c1ccco1)CC2C(F)(F)F)N1CCN(c2cccc(Cl)c2)CC1 (configuration not stated),-5.0,65.3*,57.3,56.7,1.4
Cc1cc(-c2nnc3n2N=C(c2ccc(-c4ccccc4)cc2)CS3)n[nH]1,-4.0,21.1,-20.7*,92.0*,-4.3
COc1ccccc1-n1c(=O)oc2ccc(Cl)cc2c1=O,46.0,60.4*,41.5,100.0*,12.9
O=C(NC1CC2CCC(C1)N2C(=O)NCc1ccccc1)C1CC1 (configuration not stated),2.0,2.3,112.2,-19.1,20.2
CCN1CCCC1CNC(=O)c1cc(NC(C)=O)c(N(C)C)cc1OC (configuration not stated),0.0,-4.9,150.7,-25.5,7.3
SMILES,E coli WT exp,PostGolgi ctrl,HER2 expr 66K,Ecoli tolC,PostGolgi yeast
Cc1ccc(NC(=O)N(CCCN2CCOCC2)Cc2cc3cc4c(cc3[nH]c2=O)OCO4)cc1,8.0,12.7,65.2,1.6,18.1
COc1ccccc1NC(=O)c1cc(Sc2nncn2C)nc2ccccc12,1.0,32.7*,96.2,7.2,1.4
CCc1c(C)nc(SCC(=O)N2CCc3ccccc32)[nH]c1=O,1.0,-14.3,89.2,-8.8,-4.2
CC(=O)c1c(C)cc(C)c(CSc2nc(C)cc(=O)[nH]2)c1C,·,·,79.5,4.2,·
COc1ccc2nc(NC(=O)C3CCCN(S(=O)(=O)c4cccs4)C3)sc2c1 (configuration not stated),-6.0,38.5*,64.6,67.7*,23.6
COc1ccc(CN(Cc2cc3cc4c(cc3[nH]c2=O)OCO4)C(=O)NC2CCCCC2)cc1,-14.0,9.0,116.0,72.0*,0.3
O=C(NCc1ccco1)c1cccn2c(=O)c3cc4ccccc4cc3nc12,-8.0,11.8,·,·,-14.9
